Assay results reported in ChEMBL document CHEMBL1152518, “1,2,3-Selenadiazole thioacetanilides: synthesis and anti-HIV activity evaluation” (Bioorg Med Chem, 2009).
pEC50, pIC50: −log10 of the molar value.

How the values were obtained:
[1] = molecular target: Human immunodeficiency virus type 1 reverse transcriptase (Human immunodeficiency virus 1, UniProt Q72547); assay: Inhibition of wild type HIV1 reverse transcriptase
[2] = molecular target: Human immunodeficiency virus type 1 reverse transcriptase (Human immunodeficiency virus 1, UniProt Q72547, K103N/Y181C); assay: Inhibition of HIV1 reverse transcriptase K103N/Y181C mutant
[3] = test system: Human immunodeficiency virus 1; assay: Antiviral activity against HIV1 3B infected in human MT4 cells assessed as inhibition of virus-induced cytopathic effect after 5 days by MTT assay; type: functional, organism-based; conditions: Human immunodeficiency virus 1, 3B, MT4, 120 h
Summary of the method: (§1)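 MT-4 cells, resuspended at 6 × 10⁵ cells/ml, infected with HIV-1 IIIB or HIV-2 ROD at 100–300 CCID₅₀. Test compound stocks were made at 10× final concentration. Read after 5 days as MTT reduction to formazan, absorbance at 540 and 690 nm. Median OD of three wells. EC₅₀ is the concentration giving 50% protection against virus-induced cytopathic effect.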

[4] = test system: Human immunodeficiency virus 2; assay: Antiviral activity against HIV2 ROD infected in human MT4 cells assessed as inhibition of virus-induced cytopathic effect after 5 days by MTT assay; type: functional, organism-based; conditions: Human immunodeficiency virus 2, ISOLATE ROD, MT4, 120 h; summary of the method: as §1
[5] = Cytotoxicity against mock-infected human MT4 cells after 5 days by MTT assay; type: cell-based
Summary of the method: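 Mock-infected MT-4 cells at 6 × 10⁵ cells/ml, with culture medium in place of virus, exposed to compound (stocks at 10× final concentration) for 5 days. Viability read by MTT, absorbance at 540 and 690 nm, median OD of three wells. CC₅₀ is the concentration reducing OD540 of the mock-infected control by 50%.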

[6] = Selectivity index, ratio of CC50 for mock-infected human MT4 cells to EC50 for HIV1 3B infected in human MT4 cells; type: toxicity, cell-based; conditions: mock-infected (CC50) and HIV-1 3B infected (EC50)
Summary of the method: (§2)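 Selectivity index is CC₅₀/EC₅₀. Both values come from MTT assays run over 5 days in MT-4 cells, mock-infected or infected with HIV-1 IIIB or HIV-2 ROD at 100–300 CCID₅₀. Median OD of three wells.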

[7] = Selectivity index, ratio of CC50 for mock-infected human MT4 cells to EC50 for HIV2 ROD infected in human MT4 cells; type: toxicity, cell-based; conditions: read-out: Ratio CC50/EC50; summary of the method: as §2

pIC50 [1] | Compound | pEC50 [1] | pEC50 [2] | pEC50 [3] | pEC50 [4] | CC50 at 120 h [5] [µM] | selectivity ratio [6] | selectivity ratio [7]
 | Cc1ccc(-n2c(C)nnc2SCC(=O)Nc2ccccc2)cc1 | 5.69 |  |  |  |  |  | 
 | Cc1ccc(NC(=O)CSc2nnc(C)n2-c2ccccc2)c(Br)c1 | 7.00 | 5.89 |  |  |  |  | 
8.30 | Cc1cc(C)c(-n2nnnc2SCC(=O)Nc2ccccc2Cl)c(C)c1 |  |  |  |  |  |  | 
 | Cc1cccc(C)c1NC(=O)CSc1[se]nnc1-c1ccc(Cl)c(Cl)c1 |  |  | < 5.15 | < 5.15 | 7 | < 1 | < 1
 | O=C(CSc1[se]nnc1-c1ccc(Cl)c(Cl)c1)Nc1ccccn1 |  |  | < 4.50 | < 4.50 | 31.4 | < 1 | < 1
 | O=C(CSc1[se]nnc1-c1ccc(Cl)c(Cl)c1)Nc1ccccc1F |  |  | < 4.57 | < 4.57 | 26.9 | < 1 | < 1
 | COC(=O)c1ccsc1NC(=O)CSc1[se]nnc1-c1ccc(Cl)c(Cl)c1 |  |  | < 4.66 | < 4.66 | 22 | < 1 | < 1
 | O=C(CSc1[se]nnc1-c1ccc(Cl)c(Cl)c1)Nc1nccs1 |  |  | < 5.06 | < 5.06 | 8.68 | < 1 | < 1
 | Cc1ccc(NC(=O)CSc2[se]nnc2-c2ccc(Cl)c(Cl)c2)c(Br)c1 |  |  | ≤ 5.06 | < 4.64 | 22.9 |  | < 1
 | O=C(CSc1[se]nnc1-c1ccc(Cl)c(Cl)c1)Nc1ccccc1Cl |  |  | < 4.63 | < 4.63 | 23.4 | < 1 | < 1
 | Cc1ccc(NC(=O)CSc2[se]nnc2-c2ccc(Cl)c(Cl)c2)cc1 |  |  | 5.18 | < 4.88 | 13.3 | 2 | < 1
 | O=C(CSc1[se]nnc1-c1ccc(Cl)c(Cl)c1)Nc1ccccc1 |  |  | ≤ 5.22 | < 4.72 | 19 | 63 | < 1
 | Cc1cccc(NC(=O)CSc2[se]nnc2-c2ccc(Cl)c(Cl)c2)c1C |  |  | < 4.89 | < 4.89 | 12.8 | < 1 | < 1
 | O=C(CSc1[se]nnc1-c1ccc(Cl)c(Cl)c1)Nc1cccnc1Cl |  |  | < 4.61 | < 4.61 | 24.8 | < 1 | < 1
 | O=C(CSc1[se]nnc1-c1ccc(Cl)c(Cl)c1)Nc1ccc(Cl)cc1 |  |  | 5.25 | < 4.77 | 16.8 | 3 | < 1
 | Cc1ccccc1NC(=O)CSc1[se]nnc1-c1ccc(Cl)c(Cl)c1 |  |  | 5.25 | < 4.65 | 22.3 | 4 | < 1
 | Cc1ccc2sc(NC(=O)CSc3[se]nnc3-c3ccc(Cl)c(Cl)c3)nc2c1 |  |  | < 4.99 | < 4.99 | 10.2 | < 1 | < 1
 | Cc1ccc(NC(=O)CSc2[se]nnc2-c2ccc(Cl)c(Cl)c2)c([N+](=O)[O-])c1 |  |  | 5.27 | < 4.58 | 26.3 | 5 | < 1
 | O=C(CSc1[se]nnc1-c1ccc(Cl)c(Cl)c1)Nc1ccccc1Br |  |  | < 4.63 | < 4.63 | 23.6 | < 1 | < 1
 | CC(=O)c1ccc(NC(=O)CSc2[se]nnc2-c2ccc(Cl)c(Cl)c2)c(Br)c1 |  |  | 5.61 | < 4.72 | 18.9 | 8 | < 1
 | O=C(CSc1[se]nnc1-c1ccc(Cl)c(Cl)c1)Nc1ccccc1[N+](=O)[O-] |  |  | ≤ 5.16 | < 4.58 | 26.6 |  | < 1
